# SIRT5 block = blocks human SIRT5 desuccinylation of peptide; Purified SirT5, succinyl-peptide AMC, trypsin-coupled fluorescence; inhibition, % at 15 µM; AID 652115; 330,000 tested, 1.1% active; in the data active means inhibition above about 15%
# rRNA inh HTS = inhibits bacterial ribosomal RNA function over humanized ribosomes. GFP signal change (wild-type ribosome), % (no concentration beside the values). AID 720706. 350,000 tested, 1.6% active. E. coli WT GFP vs humanized-ribosome RFP mutants, fluorescence, 24 h; hits give low values; DMSO median 0, no signal -100;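 active means significant combined selectivity score with lowered wild-type GFP, culture density cut under 30%, mutant RFP and density less affected; inactive means any of these conditions unmet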
# FN deposit inh = fibronectin deposition inhibition; 350,000 tested, 0.086% active; AH1F fibroblasts, Alexa488-fibronectin deposition fluorescence, overnight; AID 743247; inhibition, % at 12.6 µM;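 active means mean inhibition across replicates of 30% or more, regardless of how many single replicates reach that level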;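 further: positive control wells lacked labelled fibronectin entirely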
#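 Material: AH1F fibroblast monolayer depositing Alexa488-labelled fibronectin into matrix / Amount: 10000 AH1F cells per well / Signal: fluorescence 485/525 nm / Medium: DMEM, 2% serum / Compound: single dose, pinned / Incubation: 1 h cell adhesion before compound, then overnight fibronectin incubation / Reagent: Alexa488-FN, 24 nM final / Read-out: inhibition of fibronectin deposition signal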
# Statin myotox sup = suppression of simvastatin myotoxicity; rescue of ATP level, % at 7.49 µM; C2C12 myotubes + simvastatin, ATP luminescence, 48 h; scaled: DMSO 0, geranylgeraniol control 100; 330,000 tested, 0.78% active;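 active means mean ATP rescue above about 67%, or every replicate alone reaching that limit, limit read from the data, passing the limit was not always enough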;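 further: myotubes were challenged with 10 µM simvastatin during compound exposure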
# FGF22 binding = shifts melting point of recombinant human FGF22 | 340,000 tested, 1.5% active | AID 651658 | activity (Tm shift, normalised), % at 9.99 µM | recombinant FGF22 thermal shift, SYPRO orange fluorescence; percent of sucrose octasulfate shift, DMSO zero | Q9HCT0;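 active means mean Tm shift, scaled 0 neutral to 100 positive control, at about 1.3% or above, every replicate too, limit read from the data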
# E-sel inducer = induces E-selectin expression in human endothelial cells; P16581; HUVEC E-selectin immunofluorescence imaging; normalized: neutral wells 0, TNF-alpha wells 100; activation, % at 7.58 µM; 260,000 tested, 0.37% active; AID 686992;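 active means mean E-selectin-positive cell signal at least 10% of the positive control, reached in at least 60% of replicates, without over 20% cell loss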
# Target sequence (P16581 whole entry, looked up): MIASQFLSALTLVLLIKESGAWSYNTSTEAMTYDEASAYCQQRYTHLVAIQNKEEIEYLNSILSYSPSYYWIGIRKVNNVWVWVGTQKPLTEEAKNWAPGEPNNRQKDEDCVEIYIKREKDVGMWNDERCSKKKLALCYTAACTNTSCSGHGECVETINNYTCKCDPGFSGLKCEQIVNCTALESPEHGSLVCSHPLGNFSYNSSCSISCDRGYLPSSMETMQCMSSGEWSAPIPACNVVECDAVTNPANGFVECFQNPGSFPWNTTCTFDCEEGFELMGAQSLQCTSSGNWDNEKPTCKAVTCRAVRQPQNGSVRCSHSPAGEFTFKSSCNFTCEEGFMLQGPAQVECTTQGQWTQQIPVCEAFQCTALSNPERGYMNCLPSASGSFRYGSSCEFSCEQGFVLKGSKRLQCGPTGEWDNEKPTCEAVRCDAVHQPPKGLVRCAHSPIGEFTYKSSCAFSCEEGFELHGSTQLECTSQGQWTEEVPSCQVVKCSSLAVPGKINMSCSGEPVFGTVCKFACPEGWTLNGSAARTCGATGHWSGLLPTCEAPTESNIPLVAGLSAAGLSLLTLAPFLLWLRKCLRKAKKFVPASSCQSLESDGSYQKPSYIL
#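 assay system = HUVEC, human umbilical vein endothelial cells | input = 3,000 HUVEC seeded per well | medium = EGM-2 growth medium on 0.1% gelatin-coated wells | dosing = one compound dose added by pin transfer | signal = immunofluorescence imaging | read-out basis = % PE-positive cells | control set = TNF-alpha, DMSO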
# * hit, by the source's call; . = no result shown. The list is not random: actives were taken first. Their share in the collection is about 4%.
SMILES,SIRT5 block,rRNA inh HTS,FN deposit inh,Statin myotox sup,FGF22 binding,E-sel inducer
O=C(C[C@@H]1C[C@@H]2c3cc(NC(=O)c4cccnc4)ccc3O[C@@H]2[C@H](CO)O1)NCc1cccnc1,4,1,3,5,0,-1
CCOC(=O)c1cccc(OC(=O)CCNC(=O)c2ccc(Cl)cc2)c1,-2,-28*,-1,23,0,0
COc1ccc(S(=O)(=O)N(C)C[C@H]2Oc3ccc(NS(=O)(=O)c4c(C)noc4C)cc3C(=O)N([C@@H](C)CO)C[C@H]2C)cc1,1,-5,8,-9,0,404*
O=C(Nc1ccc(F)c(Cl)c1)C1CCCN(c2cnccn2)C1 (configuration not stated),-2,-1,10,110*,0,0
CCCCn1c(N)c(N(CCOC)C(=O)c2c(CC)noc2C)c(=O)[nH]c1=O,20*,8,1,4,0,1
C/C=C/c1ccc2c(c1)O[C@@H](CN(C)Cc1ccccc1)[C@@H](C)CN([C@H](C)CO)S2(=O)=O,3,-23,-5,-21,0,0
O=C(C[C@H]1C=C[C@@H](NC(=O)c2cccc(F)c2)[C@@H](CO)O1)Nc1nccs1,0,-4,0,25,0,0
O=C(Cc1ccccn1)NCC[C@H]1CC[C@H](NC(=O)Nc2ccccc2)[C@H](CO)O1,2,2,.,0,0,0
C[C@@H]1CN([C@@H](C)CO)C(=O)c2cc(NC(=O)Nc3ccc(F)cc3)ccc2O[C@H]1CN(C)C(=O)Nc1ccc(F)cc1,-3,-3,.,2,0,0
CCN(CC)c1ccc2nc3ccccc3[n+](CC)c2c1,.,.,.,-115,.,.
C[C@@H]1CN([C@@H](C)CO)S(=O)(=O)c2ccc(/C=C/c3ccccc3)cc2O[C@@H]1CN(C)C(=O)c1ccc2c(c1)OCO2,24*,-6,.,17,.,1
S=C(NCc1ccco1)NC1CCCc2ccccc21 (configuration not stated),0,12,-8,.,0,0
CCCCCCNc1c([N+](=O)[O-])c(=O)sc2ccccc12,0,-24*,3,0,0,0
CCCn1cc(S(=O)(=O)c2ccc(Cl)cc2)c(=O)c2cc(OC)ccc21,0,-28*,4,10,0,.
CO[C@@H]1CN(C)C(=O)c2ccc(NS(=O)(=O)c3cccc(F)c3)cc2OC[C@H](C)N(Cc2cc(F)ccc2F)C[C@H]1C,.,-5,4,8,1,0
COc1cc(N2C(=O)C=CC2=O)c(OC)cc1Cl,.,24,35*,.,0,0
CC(/C=C1\SC(=S)N(C(C(=O)O)C(C)C)C1=O)=C\c1ccccc1 (configuration not stated),6,-49,-2,.,0,.
O=C(Nc1cccc(Cl)c1)c1nc[nH]c1C(=O)NCCCNC(=O)c1[nH]cnc1C(=O)Nc1cccc(Cl)c1,3,23,5,106*,0,0
COc1cccc2c(=O)n(CC(=O)NCCc3ccccc3)ccc12,0,11,-10,.,0,1
O=C(/C=C/c1ccc(O)cc1)c1ccc(NC2=C(N3CCCCC3)C(=O)c3ccccc3C2=O)cc1,4,-37*,.,-139,0,.
Cn1c(=O)[nH]c(=O)c2cc(C(=O)c3cc(F)ccc3O)cnc21,0,.,-5,.,43*,1
N#C/C(=C(/O)CSc1ncn[nH]1)c1nc2ccccc2[nH]1,-3,10,8,.,44*,13
CCOC(=O)C1(Cc2ccccc2C)CCCN(C(=O)c2ccnn2C)C1 (configuration not stated),14,-2,2,-9,.,114*
CCCNC(=O)N(C)C[C@H]1Oc2cc(-c3ccccc3F)ccc2S(=O)(=O)N([C@H](C)CO)C[C@@H]1C,.,-4,-14,-10,0,4
CCCNC(=O)Nc1ccc2c(c1)C(=O)N(C)C[C@@H](OC)[C@H](C)CN(C(=O)C1CC1)[C@H](C)CO2,-2,1,-7,6,0,0
SMILES,SIRT5 block,rRNA inh HTS,FN deposit inh,Statin myotox sup,FGF22 binding,E-sel inducer
Cc1c(C(=O)C(=O)NCc2cccs2)c2ccccc2n1C,2,-8,-6,.,43*,0
COc1cccc(/C=N/NC(=O)c2ccccc2)c1OS(=O)(=O)c1ccccc1,1,-31,5,.,44*,.
Cn1c(=O)c2c(ncn2CC(=O)OCC(=O)NCCc2ccccc2)n(C)c1=O,-6,6,-8,-2,0,0
Cc1oc2ccc(O)cc2c1C(=O)c1ccccc1,1,-3,1,10,0,.
C[C@H](CO)N1C[C@H](C)[C@@H](CN(C)Cc2ccc(C(=O)Nc3ccccc3N)cc2)Oc2c(NC(=O)c3ccncc3)cccc2C1=O,-3,-1,.,.,0,9
O=C(/C=C/c1ccc([N+](=O)[O-])cc1)Nc1cccc(S(=O)(=O)NC2=NCCCCC2)c1,.,-9.4*,4,.,0,0
O=C(COC(=O)Cn1nnc(-c2ccccc2)n1)Nc1ccccc1Br,0,16,-1,100*,0,0
Cc1ccc(NS(=O)(=O)c2ccc(-n3cccn3)cc2)cc1C,-4,4,3,164*,0,.
CC(=O)N1c2ccc(S(=O)(=O)N3CCC(C(=O)NCc4ccc(C)cc4)CC3)cc2CC1C (configuration not stated),-2,8,5,17,0,.
CC1CCCCC1Nc1nc2ccc(Cl)cc2n2cnnc12 (configuration not stated),-1,-5,-4,98*,0,0
CCn1cc(C(=O)O)c(=O)c2cnc(N3CCN(C(=S)NC(=O)c4ccc(F)c(F)c4)CC3)nc21,-1,-52,1,6,0,.
O=C(NCCc1ccccc1)c1[nH]c(C(F)(F)F)nc1-c1ccccc1,-1,0,8,0,0,0

# High-throughput results: PubChem, Broad Institute
